≈ marks a conversion by molar mass, not a printed value.
Key:
HCT-8 = assay: Growth inhibition of human HCT8 cells; format: functional; details: read-out: ED50 (the source's name)
Outline: (§1)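 In-house cytotoxicity assay following an NCI protocol, run on a panel of human tumour lines: KB nasopharyngeal epidermoid carcinoma and HCT-8 ileocecal adenocarcinoma. Potency is reported as ED50 in µg/mL.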

KB = assay: Growth inhibition of human KB cells; format: functional; details: read-out: ED50 (the source's name); outline: as §1
COLO 205 = assay: Growth inhibition of human COLO205 cells; format: functional; details: read-out: ED50 (the source's name)
SK-MEL-5 = assay: Growth inhibition of human SK-MEL-5 cells; format: functional; details: for EC50: read-out: ED50 (the source's name)
Outline: (§2)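 Tested at the NCI in its human disease-oriented in vitro screen of 60 tumour cell lines, following the Monks et al. methods. Activity is expressed as GI50, given as log molar values.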

MOLT-4 = assay: Growth inhibition of human MOLT4 cells; format: functional
HOP-18 = assay: Growth inhibition of human HOP18 cells; format: functional
NCI-H522 = assay: Growth inhibition of human NCI-H522 cells; format: functional
[1] = Growth inhibition of human RPMI8266 cells; format: functional
HCC 2998 = assay: Growth inhibition of human HCC2998 cells; format: functional
[2] = Growth inhibition of human HL60(TB) cells; format: functional, HL-60(TB); details: HL-60
SNB-75 = assay: Growth inhibition of human SNB75 cells; format: functional; outline: as §2
SN12C = assay: Growth inhibition of human SN12C cells; format: functional; outline: as §2
HOP-62 = assay: Growth inhibition of human HOP62 cells; format: functional
[3] = Growth inhibition of human OVACR5 cells; format: functional
HOP-92 = assay: Growth inhibition of human HOP92 cells; format: functional
M14 = assay: Growth inhibition of human M14 cells; format: functional
HCT-15 = assay: Growth inhibition of human HCT15 cells; format: functional
KM12 = assay: Growth inhibition of human KM12 cells; format: functional
Malme-3M = assay: Growth inhibition of human MALME-3M cells; format: functional
RXF 393 = assay: Growth inhibition of human […] cells; format: functional
UACC-62 = assay: Growth inhibition of human UACC62 cells; format: functional; outline: as §2
786-0 = assay: Growth inhibition of human 786-0 cells; format: functional
[4] = Growth inhibition of human […] cells; format: functional
NCI-H460 = assay: Growth inhibition of human NCI-H460 cells; format: functional
KM-20L2 = assay: Growth inhibition of human KM20L2 cells; format: functional
NCI-H322M = assay: Growth inhibition of human NCI-H322M cells; format: functional
HCT-116 = assay: Growth inhibition of human HCT116 cells; format: functional
[5] = Growth inhibition of human OVACR8 cells; format: functional
DMS-273 = assay: Growth inhibition of human DMS273 cells; format: functional
SR = assay: Growth inhibition of human SR cells; format: functional; outline: as §2
HT-29 = assay: Growth inhibition of human HT29 cells; format: functional
SW-620 = assay: Growth inhibition of human SW620 cells; format: functional; outline: as §2
A549 = assay: Growth inhibition of human A549 cells; format: functional
U-251 = assay: Growth inhibition of human U251 cells; format: functional; outline: as §2
[6] = Growth inhibition of human OVACR4 cells; format: functional
SF-539 = assay: Growth inhibition of human SF539 cells; format: functional; outline: as §2
DLD-1 = assay: Growth inhibition of human DLD1 cells; format: functional
SK-MEL-2 = assay: Growth inhibition of human SK-MEL-2 cells; format: functional; outline: as §2
ACHN = assay: Growth inhibition of human ACHN cells; format: functional
M19-MEL = assay: Growth inhibition of human M19-MEL cells; format: functional
[7] = Growth inhibition of human DMS144 cells; format: functional
[8] = Growth inhibition of human LXFL529 cells; format: functional; details: LXFL 529
SF-268 = assay: Growth inhibition of human SF268 cells; format: functional; outline: as §2
NCI-H226 = assay: Growth inhibition of human NCI-H226 cells; format: functional
CCRF-CEM = assay: Growth inhibition of human CCRF-CEM cells; format: functional
SNB-19 = assay: Growth inhibition of human SNB19 cells; format: functional; outline: as §2
LOX IMVI = assay: Growth inhibition of human LOX IMVI cells; format: functional
TK-10 = assay: Growth inhibition of human TK10 cells; format: functional; outline: as §2
K562 = assay: Growth inhibition of human K562 cells; format: functional

COc1ccc2c3c([nH]c2c1)C(=O)C(C)=CC3=O
EC50 (HCT-8): 5.09 µg/mL (≈ 21.1 µM) | EC50 (KB): 4.51 µg/mL (≈ 18.7 µM) | EC50 (COLO 205): 4.51 µg/mL (≈ 18.7 µM) | EC50 (SK-MEL-5): 3.92 µg/mL (≈ 16.2 µM)

CC1=CC(=O)c2[nH]c3ccc(Cl)cc3c2C1=O
EC50 (HCT-8): 6.45 µg/mL (≈ 26.3 µM) | EC50 (KB): 4.39 µg/mL (≈ 17.9 µM) | EC50 (COLO 205): > 20 µg/mL | EC50 (SK-MEL-5): 0.83 µg/mL (≈ 3.38 µM)

CC(C)=CCCC1(C)C=Cc2c(c(C)cc3c2[nH]c2cc(O)ccc23)O1 (configuration not stated)
GI50 (MOLT-4): 0.00324 µM | TGI (MOLT-4; read-out: pTGI): > 25.1 µM | GI50 (HOP-18): 7.41 µM | GI50 (NCI-H522): 6.76 µM

CC1=CC(=O)c2c([nH]c3ccc(F)cc23)C1=O
EC50 (HCT-8): 4.76 µg/mL (≈ 20.8 µM) | EC50 (KB): 2.03 µg/mL (≈ 8.86 µM) | EC50 (COLO 205): 4.5 µg/mL (≈ 19.6 µM) | EC50 (SK-MEL-5): 5.5 µg/mL (≈ 24 µM)

CC(C)=CCCC1(C)C=Cc2c(ccc3c2[nH]c2cc(O)c(C)cc23)O1 (configuration not stated)
GI50 [1]: 6.61 µM | GI50 (HCC 2998): 4.68 µM | GI50 (MOLT-4): 4.17 µM | GI50 [2]: 9.55 µM | GI50 (SNB-75): 12.9 µM | GI50 (SN12C): 4.68 µM | GI50 (HOP-62): 4.79 µM | GI50 [3]: 19.5 µM | GI50 (HOP-92): 4.27 µM | GI50 (M14): 3.89 µM | GI50 (HCT-15): 5.01 µM | GI50 (KM12): 4.79 µM | GI50 (Malme-3M): 5.25 µM | GI50 (RXF 393): 5.25 µM | GI50 (UACC-62): 9.33 µM | GI50 (786-0): 4.27 µM | GI50 [4]: 4.79 µM | GI50 (NCI-H460): 4.68 µM | GI50 (KM-20L2): 5.25 µM | GI50 (NCI-H322M): 6.61 µM | GI50 (HCT-116): 8.71 µM | GI50 [5]: 3.8 µM | GI50 (DMS-273): 5.01 µM | GI50 (SK-MEL-5): 4.9 µM | GI50 (SR): 5.5 µM | GI50 (HT-29): 4.9 µM | GI50 (SW-620): 4.68 µM | GI50 (A549): 6.61 µM | GI50 (U-251): 4.57 µM | GI50 [6]: 7.94 µM | GI50 (SF-539): 4.57 µM | GI50 (DLD-1): 8.91 µM | GI50 (SK-MEL-2): 6.46 µM | GI50 (ACHN): 6.76 µM | GI50 (NCI-H522): 3.89 µM | GI50 (M19-MEL): 6.92 µM | GI50 [7]: 7.08 µM | GI50 [8]: 5.13 µM | GI50 (SF-268): 5.01 µM | GI50 (NCI-H226): 7.08 µM | GI50 (CCRF-CEM): 5.01 µM | GI50 (SNB-19): 25.1 µM | GI50 (LOX IMVI): 4.57 µM | GI50 (TK-10): 16.6 µM | GI50 (K562): 5.62 µM

CC1=CC(=O)c2[nH]c3ccc(C)cc3c2C1=O
EC50 (HCT-8): 6.49 µg/mL (≈ 28.8 µM) | EC50 (KB): 0.92 µg/mL (≈ 4.08 µM) | EC50 (COLO 205): 3.52 µg/mL (≈ 15.6 µM) | EC50 (SK-MEL-5): 0.66 µg/mL (≈ 2.93 µM)

COc1cccc2c3c([nH]c12)C(=O)C(C)=CC3=O
EC50 (HCT-8): 4.7 µg/mL (≈ 19.5 µM) | EC50 (KB): 0.92 µg/mL (≈ 3.81 µM) | EC50 (COLO 205): 5.18 µg/mL (≈ 21.5 µM) | EC50 (SK-MEL-5): 5.5 µg/mL (≈ 22.8 µM)

COc1ccc2[nH]c3c(c2c1)C(=O)C(C)=CC3=O
EC50 (HCT-8): 7.91 µg/mL (≈ 32.8 µM) | EC50 (KB): 0.76 µg/mL (≈ 3.15 µM) | EC50 (COLO 205): 0.87 µg/mL (≈ 3.61 µM) | EC50 (SK-MEL-5): 0.55 µg/mL (≈ 2.28 µM)

CC1=CC(=O)c2[nH]c3ccc(F)cc3c2C1=O
EC50 (HCT-8): 5.88 µg/mL (≈ 25.7 µM) | EC50 (KB): 5.25 µg/mL (≈ 22.9 µM) | EC50 (COLO 205): 9.19 µg/mL (≈ 40.1 µM) | EC50 (SK-MEL-5): 2.51 µg/mL (≈ 11 µM)

— ChEMBL document CHEMBL1142636 (2000)
